Bioassay records deposited in PubChem by SRMLSC.
This is one part of a sample in which hits are shown more often than they occur.
H69AR inhibit – blocks growth of human H69AR lung tumor cells; H69AR lung tumor viability, ATP luminescence, 72 h; stronger effect = lower value; viability, % at 10 µM; 6% of 85,000 active;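 active = viability at or below 40%; inactive = viability above 40%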;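 note: multidrug resistant small cell line overexpressing MRP-1 efflux transporter; 100% = mean luminescence of untreated control wells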
HCT116 bCat-KO – beta-catenin-lacking colon tumor cell growth suppression | HCT116 beta-catenin knockout viability, CellTiter-Glo, 60 h; stronger effect = lower value | viability, % at 10 µM | 1.5% of 140,000 active | AID 818;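 active = viability at or under a set limit, the compound median less 4 SD, cut at about 6% in these data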;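 note: 0% = Hyamine 1622 control at 20 µM and 100% = untreated cell control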
Lung fibro prol – blocks proliferation of human lung fibroblasts | LL 47 human lung fibroblast viability, ATP luminescence; stronger effect = lower value | viability, % at 10 µM | 1.1% of 85,000 active | AID 719;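 active = viability at or below 50% in the single dose screen; inactive = viability above 50%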;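 note: compound exposure lasted 72 h before the ATP readout; 100% = median luminescence of untreated cell-only wells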
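Signal: luminescent ATP detection, CellTiter-Glo; assay system: LL 47 human lung fibroblasts; input: 1,150 cells/well; incubation: overnight cell rest, 72 h compound treatment at 37 °C; measure: % viability versus median cells-only luminescence; medium: IMEM growth medium with 15% fetal bovine serum; dosing: compound addition at 0.1% DMSO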
HUVEC prolif 384 – inhibitors of human endothelial cell proliferation; HUVEC proliferation, CellTiter-Glo luminescence, 72 h; stronger effect = lower value; viability, % at 10 µM (by protocol); 1.1% of 86,000 active; AID 648;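 active = viability at or below 30%; inactive = viability above 30%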;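 note: 100% = median luminescence of DMSO-only cell control wells on each plate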
PTEN del growth – suppresses growth of cells with PTEN deletion; 1.2% of 140,000 active; HCT116 PTEN-null viability, CellTiter-Glo, 60 h; stronger effect = lower value; viability, % at 10 µM;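 active = viability at or below a set limit, 4 SD under the median of all tested compounds, cut at about 3.7% in these data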;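 note: PTEN knockout HCT116 line with beta catenin targeted HCT116 as companion control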
Active calls of the source: *; / = no result shown.

SMILES	H69AR inhibit	HCT116 bCat-KO	Lung fibro prol	HUVEC prolif 384	PTEN del growth
O=C(NCCN1C(=O)S/C(=C\c2ccccc2)C1=O)c1cc(S(=O)(=O)N2CCOCC2)c(Cl)cc1Cl	/	64	/	/	64
Oc1ccccc1C1Nc2cccc3cccc(c23)N1	34*	88	88	78	102
CCCS(=O)(=O)c1c(S(=O)(=O)CCC)c2c(C)cccn2c1C(=O)OC	52	90	96	90	87
COC(=O)c1[nH]c(C)c(/C(O)=C2\C(=O)C(=O)N(CCN(C)C)C2c2cccs2)c1C (configuration not stated)	/	98	/	/	103
CCc1ccc(-c2nc(CN3CCC(C(=O)NCc4ccccc4OC)CC3)c(C)o2)cc1	18*	21	66	32	34
COc1cc(-c2nnc3sc(-c4ccncc4)nn23)cc(OC)c1OC	61	/	99	74	/
Cc1ccc(-c2nn3c(C)nnc3s2)cc1NCc1c(F)cccc1Cl	28*	27	57	53	24
O=C(c1cc2n(n1)C(C(F)(F)F)CC(c1ccco1)N2)N1CCN(c2ccccn2)CC1 (configuration not stated)	96	98	106	98	101
Cc1cc(S(=O)(=O)N2CCN(Cc3ccc4c(c3)OCO4)CC2)cc(C)c1N1CCCC1=O	70	36	85	20*	35
Cc1sc2nc(CSc3cccc(C(F)(F)F)c3)[nH]c(=O)c2c1C	/	89	/	/	86
CCCN(CCC)C(=O)CCSCCC(=O)N(CCC)CCC	/	95	/	/	92
CCOC(=O)c1cc2sccc2n1CC(=O)Nc1ccc2c(c1)OCCO2	38*	93	92	94	81
CC(C)(C)c1cnnn1-c1ccc(C(=O)CCl)cc1	1.6*	102	16*	40	93
O=C(CSc1nnc(-c2cccc(S(=O)(=O)N3CCCCC3)c2)o1)NCCC1=CCCCC1	61	100	108	80	82
CN1CCN(Cc2cc(COCc3ccccc3)c3cccnc3c2O)CC1	1.8*	1.1*	2.8*	71	0.8*
COc1cccc(N/C(SC)=C(/C#N)C(N)=O)c1	28*	76	95	80	86
CCN1CCN(Cc2ccc(OCc3ccccc3)cc2)CC1	88	1.0*	93	85	1.2*
Cc1ccc(N(CN2C(=O)c3ccccc3C2=O)C(=O)c2ccc([N+](=O)[O-])cc2[N+](=O)[O-])cc1	/	95	/	/	97
Cc1ccc(OCCn2cc(/C(N)=N/O)c3ccccc32)cc1C	35*	71	89	88	73
CCc1ccc2c(c1)/C(=C/C(=O)c1cccs1)C(=O)N2	1.7*	0.8*	6.5*	67	0.8*
Cc1c(Cl)ccc2sc(NC(=O)CN3C(=O)c4ccccc4C3=O)nc12	/	0.8*	/	/	0.5*
CCCCN(Cc1ccco1)C(=O)c1cc2c(=O)[nH]c3ccc(C)cc3c2s1	28*	51	62	4.4*	41
COc1ccc(OC)c2sc(NC(=O)CCS(=O)(=O)c3ccccc3)nc12	2.4*	/	36*	66	/
NS(=O)(=O)c1ccc(N/N=C2/CCCCC2C2CCCCC2)c([N+](=O)[O-])c1 (configuration not stated)	/	1.7*	/	/	2.5*
Cc1ccc(NC2=Nc3ccccc3N3C2=Nc2c(c(C)nn2-c2ccccc2)C3c2ccc(O)c(O)c2)cc1 (configuration not stated)	16*	1.2*	37*	15*	1.1*
SMILES	H69AR inhibit	HCT116 bCat-KO	Lung fibro prol	HUVEC prolif 384	PTEN del growth
CC/C(=N\NC(=O)C(N)=O)c1ccccc1O	/	75	/	/	81
CCCCCCCCCCn1c2c(c(=N)c3c1CCC3)CCC2	1.8*	1.6*	8.6*	4.3*	0.9*
Fc1ccccc1-c1nc(NCCCN2CCOCC2)c2ccccc2n1	50	79	105	86	84
CCCCOc1cccc(C(=O)N(Cc2cccs2)C2CCS(=O)(=O)C2)c1 (configuration not stated)	37*	79	93	96	82
C=CCn1cnc2c(c1=O)c1nc3ccccc3nc1n2/N=C/c1cc(OC)c(OC)c(OC)c1	8.9*	0.8*	24*	39	1.4*
CCN(CC)c1ccc(/C=N/Nc2nc3ccccc3[nH]2)c(O)c1	/	3.5*	/	/	7
Cc1ccc(-c2nnc(SCC(=O)NNC(=O)COc3cccc4ccccc34)n2C)cc1	/	81	/	/	105
CCOC(=O)c1c(C)[nH]c(C(=O)CN2C(=O)NC(C)(c3ccc(C)cc3)C2=O)c1C (configuration not stated)	39*	59	107	97	51
O=c1[nH]c(=O)n(-c2ccc(F)cc2)c2c1C(C(F)(F)F)(C(F)(F)F)N=C(c1ccc(F)cc1)N2	/	14	/	/	11
CCc1ccc(NC(=O)C(=O)NNC(=O)COc2cccc(OC)c2)cc1	/	92	/	/	99
CCCCSc1nc(C)cc(C)c1S(=O)(=O)c1ccccc1C	/	76	/	/	72
Cc1ccc(CN(Cc2ccco2)S(=O)(=O)c2ccc(S(=O)(=O)NCC3CCCO3)cc2)cc1 (configuration not stated)	/	85	/	/	87
Cc1ccc2[nH]c3c(c2c1)CN(C(=O)CN1CCN(c2cccc(C)c2C)CC1)CC3	42	67	106	69	66
Cn1nnnc1Sc1ncnc2scc(-c3ccc(F)cc3)c12	/	5.5*	/	/	3.7*
Cc1ccc(-c2nc3ccccc3[nH]2)cc1NC(=O)c1ccco1	/	95	107	96	86
CCOC(=O)Nc1cc(=O)c2ccccc2o1	14*	24	/	61	27
O=C(NCC1OCCc2ccccc21)c1ccc(NC(=O)c2ccc(Cl)cc2Cl)cc1 (configuration not stated)	/	4.9*	/	/	1.9*
CCCNc1cc(C)c(C#N)c2nc3ccccc3n12	37*	88	107	91	87
CN(CC(=O)Nc1cccc(F)c1)C(=O)CCCc1cccs1	/	93	/	/	97
CCOc1ccc(OCC)c(NC(=O)Nc2ccc3c(c2)N(C)C(=O)CS3)c1	45	22	97	60	21
COc1cccc(OCC(=O)Nc2c(C(=O)Nc3ccc(OC)cc3OC)oc3ccccc23)c1	21*	/	77	32	/
CCOC(=O)c1nn(-c2ccccc2C)c2nc(-c3ccc(C)cc3)c(C#N)c(=O)n12	/	62	/	/	69
CCOc1ccccc1C(=O)N(Cc1ccccc1)Cc1cc2cc3c(cc2[nH]c1=O)OCCO3	9.0*	/	26*	19*	/
CC1CCCC(C)N1C(=O)Cn1cc(/C=C2/C(=O)Nc3ccccc32)c2ccccc21 (configuration not stated)	23*	58	82	76	51
COC(=O)c1sc(N2C(=O)c3oc4ccccc4c(=O)c3C2c2cccs2)nc1C (configuration not stated)	/	65	/	/	47
O=S(=O)(CCN1CCN(C(c2ccccc2)c2ccccc2)CC1)C(F)(F)F	4.4*	9	73	79	25
